Activity calls are given as the source filed them. The rule behind the calls is not given here.
Assays:
[1] = molecular target: T1, Sortase A (Staphylococcus aureus) (UniProt Q9S446); test: (§1) Inhibition of Staphylococcus aureus SrtA deltaN24 mutant assessed as decrease in transpeptidation of IsdA (64 to 323 residues) incubated for 1.25 hrs in presence of NH2-Gly3 nucleophile by SDS-PAGE method
T1 sequence (whole entry): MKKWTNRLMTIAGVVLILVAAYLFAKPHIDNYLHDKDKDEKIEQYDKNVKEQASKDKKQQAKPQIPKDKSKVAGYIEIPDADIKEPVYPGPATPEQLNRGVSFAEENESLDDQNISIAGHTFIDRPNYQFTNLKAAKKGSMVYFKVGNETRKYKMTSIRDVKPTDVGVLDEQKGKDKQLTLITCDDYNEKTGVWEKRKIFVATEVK
Method in brief: (§2)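 Affinity-purified IsdA64–323, a natural SrtA substrate, incubated with purified SrtA ΔN24 and NH2-Gly3 nucleophile, with or without compound. Sorting-signal cleavage giving the transpeptidation product resolved by SDS-PAGE; inhibition seen as partial or complete loss of product.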

Sortase A [2] = molecular target: T2, Sortase A (Staphylococcus aureus, UniProt Q9S446); test: Inhibition of Staphylococcus aureus SrtA deltaN24 mutant transpeptidation activity using abz-LPATG-dnp as substrate preincubated for 10 mins followed by substrate addition measured every 2 mins for 20 mins by FRET assay
Staphylococcus aureus [3] = test: Growth inhibition of Staphylococcus aureus Newman at 50 uM measured every hour; assay type: organism-based; details: in vivo
Sortase A [4] = molecular target: T2, Sortase A; test: as §1; method in brief: as §2
[5] = molecular target: T1, Sortase A (Staphylococcus aureus); test: Irreversible binding affinity to Staphylococcus aureus SrtA deltaN24 mutant at 10 fold IC50 preincubated with compound for 1 hr followed by protein dilution by ESI-LC/MS method
[6] = molecular target: T1, Sortase A (Staphylococcus aureus); test: Irreversible binding affinity to Staphylococcus aureus SrtA deltaN24 mutant at Cys184 at 10 fold IC50 preincubated with compound for 1 hr followed by protein dilution by ESI-LC-MS/MS method
[7] = molecular target: T1, Sortase A (Staphylococcus aureus); test: Inhibition of Staphylococcus aureus Newman SrtA assessed as decrease in SpA display by FITC-IgG-based fluorescence assay; details: Staphylococcus aureus subsp. aureus str. Newman
[8] = molecular target: T1, Sortase A (Staphylococcus aureus); test: Inhibition of Staphylococcus aureus Newman SrtA assessed as decrease in SpA display by SDS/PAGE immunoblotting assay; details: Staphylococcus aureus subsp. aureus str. Newman
[9] = molecular target: T1, Sortase A (Staphylococcus aureus); test: Irreversible inhibition of Staphylococcus aureus SrtA deltaN24 mutant transpeptidation activity using […] as substrate assessed as remaining activity at 10 fold IC50 preincubated for 1 hr followed by protein dilution and subsequent substrate addition measured every 2 mins for 20 mins by FRET assay relative to control
[10] = molecular target: T1, Sortase A (Staphylococcus aureus); test: Binding affinity to Staphylococcus aureus 15N-labelled SrtA deltaN59 mutant at 1:0 and 1:1 molar ratio of protein and compound by 2D 1H-15N HSQC spectra method
[11] = molecular target: T1, Sortase A (Staphylococcus aureus); test: Binding affinity to Staphylococcus aureus 15N-labelled SrtA deltaN59 C184A mutant at 1:0, 1:1, 1:2, 1:5 and 1:10 molar ratio of protein and compound by 2D 1H-15N HSQC spectra method
[12] = molecular target: T1, Sortase A (Staphylococcus aureus); test: Irreversible inhibition of Staphylococcus aureus SrtA deltaN24 mutant transpeptidation activity using abz-LPATG-dnp as substrate assessed as ratio Kinact to Ki incubated for 5 to 25 mins by FRET assay
Sortase A [13] = molecular target: T2, Sortase A; test: (§3) Irreversible inhibition of Staphylococcus aureus SrtA deltaN24 mutant transpeptidation activity using abz-LPATG-dnp as substrate incubated for 5 to 25 mins by FRET assay
[14] = molecular target: T1, Sortase A (Staphylococcus aureus); test: as §3
Staphylococcus aureus [15] = test: Antibiofilm activity against Staphylococcus aureus Newman assessed as inhibition of biofilm biomass after 18 hrs by crystal violet staining-based assay; assay type: functional, organism-based
Staphylococcus aureus [16] = test: Growth inhibition of Staphylococcus aureus Newman at 150 uM incubated for 12 hrs measured every hour by spectrophotometry; assay type: organism-based; details: in vivo

| Structure (SMILES) | inhibition [1] | IC50 (Sortase A [2]) [µM] | growth inhibition (GI) (Staphylococcus aureus [3]) | IC50 (Sortase A [4]) [µM] | Activity [5] | Activity [6] | inhibition [7] | inhibition [8] | Activity [9] [%] | Activity [10] | Activity [11] | Ratio [12] [µM⁻¹ min⁻¹] | Ki (Sortase A [13]) [µM] | Kinact [14] [min⁻¹] | inhibition (Staphylococcus aureus [15]) | growth inhibition (GI) (Staphylococcus aureus [16]) |
| --- | --- | --- | --- | --- | --- | --- | --- | --- | --- | --- | --- | --- | --- | --- | --- | --- |
| CCCNC1=C(C)C(=O)c2c(/C=C/S(=O)(=O)c3ccccc3)cccc2C1=O | inactive | > 50 | – | – | – | – | – | – | – | – | – | – | – | – | – | – |
| CC(C)=CC[C@H](O)C1=CC(=O)c2c(O)ccc(O)c2C1=O [ALKANNIN] | – | 0.36 | Toxic | 5 | – | – | – | – | – | – | – | – | – | – | – | – |
| O=C1C[C@H]2O[C@H](CCc3ccccc3)C3=C(C(=O)C=CC3=O)[C@H]2O1 | – | 6.2 | – | 10 | Active | Active | Dose-dependent effect | Dose-dependent effect | < 10 | Active | inactive | 0.0109 | 3.57 | 0.0388 | Dose-dependent effect | Non-Toxic |
| CC(C)=CC[C@@H](O)C1=CC(=O)c2c(O)ccc(O)c2C1=O [SHIKONIN] | – | 0.3 | Toxic | 5 | – | – | – | – | – | – | – | – | – | – | – | – |
| O=C1C[C@H]2O[C@@H](CCc3ccccc3)C3=C(C(=O)C=CC3=O)[C@H]2O1 | – | 19.4 | – | 50 | – | – | Dose-dependent effect | Dose-dependent effect | < 10 | – | – | – | – | – | Dose-dependent effect | Non-Toxic |
